Active and inactive are the calls of the source. The calls are words filed in the database; no cut-off is given here.
Legend:
SH-SY5Y [1] = assay: Neuroprotective activity against H2O2-induced cytotoxicity in human SH-SY5Y cells at 25 to 100 uM preincubated for 1 hr followed by H2O2-stimulation and measured after 4 hrs by MTT assay; format: functional, cell-based
Method in brief: (§1)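 SH-SY5Y cells preincubated with compound (25, 50 or 100 μM) for 1 h, then exposed to 300 μM H2O2 for 4 h. Viability read by MTT assay. Trolox served as positive control.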

SH-SY5Y [2] = assay: Inhibition of H2O2-induced apoptosis in human SH-SY5Y cells assessed as early apoptotic cells at 25 uM preincubated for 1 hr followed by H2O2-stimulation and measured after 4 hrs by Annexin V-FITC/propidium iodide staining-based flow cytometric analysis (reference value: 2.25%); format: functional; design: scale not given: the % may be the effect or the level left
SH-SY5Y [3] = assay: Inhibition of H2O2-induced apoptosis in human SH-SY5Y cells assessed as necrotic cells at 25 uM preincubated for 1 hr followed by H2O2-stimulation and measured after 4 hrs by Annexin V-FITC/propidium iodide staining-based flow cytometric analysis (reference value: 22.2%); format: functional; design: scale not given: the % may be the effect or the level left
SH-SY5Y [4] = assay: Inhibition of H2O2-induced apoptosis in human SH-SY5Y cells assessed as viable cells at 25 uM preincubated for 1 hr followed by H2O2-stimulation and measured after 4 hrs by Annexin V-FITC/propidium iodide staining-based flow cytometric analysis (reference value: 50.7%); format: functional; details: read-out: Activity
SH-SY5Y [5] = assay: Neuroprotective activity against H2O2-induced cytotoxicity in human SH-SY5Y cells at 25 uM preincubated for 1 hr followed by H2O2-stimulation and measured after 4 hrs by MTT assay; format: functional, cell-based; method in brief: as §1
SH-SY5Y [6] = assay: Inhibition of H2O2-induced apoptosis in human SH-SY5Y cells assessed as late apoptotic cells at 25 uM preincubated for 1 hr followed by H2O2-stimulation and measured after 4 hrs by Annexin V-FITC/propidium iodide staining-based flow cytometric analysis (reference value: 24.9%); format: functional; design: scale not given: the % may be the effect or the level left
SH-SY5Y [7] = assay: Inhibition of H2O2-induced apoptosis in human SH-SY5Y cells assessed as decrease in caspase-3 activity at 25 uM; format: functional, cell-based
Method in brief: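 SH-SY5Y cells exposed to H2O2 with or without test compound; caspase-3 activity in the cells quantified with a commercial caspase-3 activity assay kit; data given as means ± SDs.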

For `COC1=C[C@@H](C)[C@@H]2C[C@H]3O[C@@H](O[C@@H]4O[C@H](CO)[C@@H](O)[C@H](O)[C@H]4O)C[C@H]4[C@@H](C)[C@H](OC)[C@@H](O)[C@H]([C@@]2(C)C1=O)[C@@]34C`, the Activity (SH-SY5Y [1]) was “Active”.
In the case of `COC1=C[C@@H](C)[C@@H]2C[C@H]3O[C@@H](O[C@@H]4O[C@H](CO)[C@@H](O)[C@H](O)[C@H]4O)C[C@@H]4[C@@]3(C)[C@H]([C@H](O)C(=O)[C@@]4(C)O)[C@@]2(C)C1=O`, the Activity (SH-SY5Y [1]) is reported as “inactive”.
`COC1=C[C@@H](C)[C@@H]2C[C@H]3OC(=O)C[C@@]4(O)C(C)=C(OC)C(=O)[C@H]([C@@]2(C)C1=O)[C@@]34C` showed an Activity (SH-SY5Y [2]) of 3.18%, an Activity (SH-SY5Y [3]) of 11.3% and a viability at 25 µM (SH-SY5Y [4]) of 72.1%. The Activity (SH-SY5Y [5]) was “Active” and the Activity (SH-SY5Y [6]) was 13.4%.
In the case of `COC1=C[C@@H](C)[C@@H]2C[C@H]3OC(=O)C[C@H]4[C@](C)(O)[C@@H](O)C(=O)[C@H]([C@@]2(C)C1=O)[C@@]34C`, the Activity (SH-SY5Y [1]) is reported as “inactive”.
With `COC1=C[C@@H](C)[C@@H]2C[C@H]3OC(=O)C[C@H]4[C@](C)(O)[C@@H]5OCO[C@H]5[C@H]([C@@]2(C)C1=O)[C@@]34C` the Activity (SH-SY5Y [1]) was “Active”.
`COC1=C[C@@H](C)[C@@H]2C[C@H]3OC(=O)C=C4[C@@H](C)[C@@H]5OCO[C@H]5[C@@H]([C@]43C)[C@@]2(C)C1=O` was tested, and the Activity (SH-SY5Y [1]) was “inactive”.
`COC1=C[C@@H](C)[C@@H]2C[C@H]3OC(=O)C[C@@]4(O)[C@@H](C)[C@H](OC)[C@@H](O)[C@H]([C@@]2(C)C1=O)[C@@]34C` was tested, and the Activity (SH-SY5Y [1]) was “Active”.
With `COC1=C[C@@H](C)[C@@H]2C[C@H]3O[C@@H](O[C@@H]4O[C@H](CO)[C@@H](O)[C@H](O)[C@H]4O)C[C@@H]4[C@@]3(C)[C@H]([C@H](O)C(=O)[C@@]4(C)OC(C)=O)[C@@]2(C)C1=O` the Activity (SH-SY5Y [1]) was “inactive”.
For `COC1=C[C@@H](C)[C@@H]2C[C@H]3O[C@@H](O[C@@H]4O[C@H](CO)[C@@H](O)[C@H](O)[C@H]4O)C[C@H]4C(C)=C(OC)C(=O)[C@H]([C@@]2(C)C1=O)[C@@]34C` [PICRASINOSIDE B], the Activity (SH-SY5Y [2]) was 1.86%, the Activity (SH-SY5Y [3]) was 7.43% and the Activity (SH-SY5Y [7]) was “Active”. The viability at 25 µM (SH-SY5Y [4]) was 82.2%, the Activity (SH-SY5Y [5]) was “Active” and the Activity (SH-SY5Y [6]) was 8.55%.
With `COC1=C[C@@H](C)[C@@H]2C[C@H]3OC(=O)C[C@H]4[C@@H](C)[C@H](OC)[C@@H](OC(=O)c5cc(OC)c6c(c5)OCO6)[C@H]([C@@]2(C)C1=O)[C@@]34C` the Activity (SH-SY5Y [2]) was 2.2%, the Activity (SH-SY5Y [3]) was 7.89% and the Activity (SH-SY5Y [7]) was “Active”. For the same molecule, the viability at 25 µM (SH-SY5Y [4]) was 79.8%, the Activity (SH-SY5Y [5]) was “Active” and the Activity (SH-SY5Y [6]) was 10.1%.
`COC1=C[C@@H](C)[C@@H]2C[C@H]3OC(=O)C[C@H]4C(CO)=C(OC)C(=O)[C@H]([C@@]2(C)C1=O)[C@@]34C` gave an Activity (SH-SY5Y [2]) of 2.96%, an Activity (SH-SY5Y [3]) of 7.31% and a viability at 25 µM (SH-SY5Y [4]) of 76.8%. The Activity (SH-SY5Y [5]) was “Active” and the Activity (SH-SY5Y [6]) was 13%.
In the case of `COC1=C[C@@H](C)[C@@H]2C[C@H]3OC(=O)C[C@H]4[C@@H](C)[C@H](O)C(=O)[C@H]([C@@]2(C)C1=O)[C@@]34C`, the Activity (SH-SY5Y [1]) is reported as “inactive”.
For `COC1=C[C@@H](C)[C@@H]2C[C@H]3OC(=O)C=C4C(C)=C(OC)C(=O)[C@@H]([C@]43C)[C@@]2(C)C1=O`, the Activity (SH-SY5Y [1]) was “Active”.
In the case of `COC1=C[C@@H](C)[C@@H]2C[C@H]3OC(=O)C[C@H]4C(C)=C(OC)C(=O)[C@H]([C@@]2(C)C1=O)[C@@]34C` [QUASSIN], the Activity (SH-SY5Y [2]) is reported as 2.45%, the Activity (SH-SY5Y [3]) is reported as 10.7% and the viability at 25 µM (SH-SY5Y [4]) is reported as 73.1%. For the same molecule, the Activity (SH-SY5Y [5]) was “Active” and the Activity (SH-SY5Y [6]) was 13.7%.
With `COC1=C[C@@H](C)[C@@H]2C[C@H]3OC(=O)C[C@H]4[C@](C)(O)[C@H](OC)[C@@H](O)[C@H]([C@@]2(C)C1=O)[C@@]34C` the Activity (SH-SY5Y [1]) was “Active”.
For `COC1=C[C@@H](C)[C@@H]2C[C@H]3OC(=O)C[C@H]4[C@@H](C)[C@@H](O)C(=O)[C@H]([C@@]2(C)C1=O)[C@@]34C`, the Activity (SH-SY5Y [1]) was “inactive”.
With `COC1=C[C@@H](C)[C@@H]2C[C@H]3O[C@@H](O[C@@H]4O[C@H](CO)[C@@H](O)[C@H](O)[C@H]4O)C[C@H]4[C@](C)(O)[C@H](OC)[C@@H](O)[C@H]([C@@]2(C)C1=O)[C@@]34C` the Activity (SH-SY5Y [1]) was “Active”.
`COC1=C(C)[C@@H]2CC(=O)O[C@@H]3C[C@H]4[C@H](C)C[C@H](O)C(=O)[C@]4(C)[C@@H](C1=O)[C@@]32C` was tested, and the Activity (SH-SY5Y [1]) was “Active”.
In the case of `COC1=C[C@@H](C)[C@@H]2C[C@H]3OC(=O)C[C@H]4[C@@H](C)[C@@H]5OCO[C@H]5[C@H]([C@@]2(C)C1=O)[C@@]34C`, the Activity (SH-SY5Y [1]) is reported as “Active”.

Reference: ChEMBL document CHEMBL4480463, “Quassinoids from Picrasma quassioides and Their Neuroprotective Effects” (2019)
